Drawing on ChEMBL document CHEMBL1250529, “Retinobenzaldehydes as proper-trafficking inducers of folding-defective P23H rhodopsin mutant responsible for retinitis pigmentosa” (Bioorg Med Chem, 2010), this text covers CC50 and Activity for 12 compounds.

Activity calls are given as the source filed them. The rule behind the calls is not given here. A value given as a limit tells only on which side of the number the result lay.

A short description of series [1]: Cytotoxicity against HEK293 cells by WST-1 assay. Type of series: cell-based. The conditions noted are these: human. In outline:
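HEK293 cells, poly-Lys-coated wells (1 × 10^4 cells/well), grown 16–20 h, then exposed to compounds in DMEM/5% FBS (0.1% DMSO final) for 20–22 h. WST-1 added, 2 h, A405 read. Viability = treated/vehicle absorbance after background (no-cell wells) subtraction; CC50 derived from dose curves.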

In series [2] the test system is HEK293. Put plainly: Upregulation of HA-tagged rhodopsin P23H expression in HEK293 cell surface by ELISA. The conditions noted are these: Homo sapiens. Type of series: functional, cell-based. The method, boiled down:
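HEK293 in poly-lysine-coated wells transfected with HA-tagged human P23H rhodopsin; 2–3 h later compounds in DMEM/5% FBS (0.1% DMSO final) for 20 h. Non-permeabilized cells fixed, blocked, HRP-anti-HA 1.5 h rt, chemiluminescent readout. Background-subtracted signal expressed relative to untreated cells (=1.0); ≥2 independent experiments (n >4).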

Series [3] has as its system Rhodopsin (Homo sapiens), P08100 [P23H]. Put plainly: Induction of subcellular localization of HA-tagged human rhodopsin P23H mutant on HEK293 cell surface by immunofluorescence microscopy. Type of series: cell-based.

For orientation: CC50 means the concentration that lowers cell viability or growth by half. A high value points to lower toxicity to the cells. Regarding `NC(=O)c1ccc(COC(=O)c2cc(C(F)(F)F)cc(C(F)(F)F)c2)cc1`, the CC50 in series [1] was over 100 µM.

With `O=C(OCc1ccc(B(O)O)cc1)c1cc(C(F)(F)F)cc(C(F)(F)F)c1`, in series [1], half-maximal cytotoxicity (CC50) was put at 49 µM. As for `CC(C)(C)c1ccc(C(=O)OCc2ccc(C=O)cc2)cc1`, in series [1], the 50% cytotoxic concentration (CC50) is 63 µM. In turn, `CC1(C)CCC(C)(C)c2cc(C(=O)OCc3ccc(C=O)cc3)ccc21` returned a CC50 in series [1] of 48 µM. For `CC1=C(/C=C/C(C)=C/C=C\C(C)=C\C=O)C(C)(C)CCC1` [RHODOPSIN], the Activity entry in series [2] was “Dose-dependent effect”. The compound also came in with a CC50 in series [1] of 23 µM. Besides, the result in series [3] was Active. As to `O=C(O)c1ccc(COC(=O)c2cc(C(F)(F)F)cc(C(F)(F)F)c2)cc1`, the CC50 in series [1] is over 100 µM.

`CC(C)(C)c1cc(C(=O)OCc2ccc(C=O)cc2)cc(C(C)(C)C)c1` came in with a half-maximal cytotoxic concentration (CC50) in series [1] of 34 µM. For the compound `O=Cc1ccc(COC(=O)c2ccc3c(c2)CCCC3)cc1`, the CC50 in series [1] was over 100 µM. Still for that read-out and setting: the same measure for `CC(C)(C)c1cccc(C(=O)OCc2ccc(C=O)cc2)c1`: 73 µM.

With `CC1(C)CCC(C)(C)c2cc(C(=O)NCc3ccc(C=O)cc3)ccc21`, the CC50 in series [1] stood at 49 µM. On to `CC1=C(/C=C/C(C)=C\C=C\C(C)=C\C=O)C(C)(C)CCC1` [ISO RHODOPSIN], for which the Activity result in series [2] is “Dose-dependent effect”. For the same compound, the CC50 in series [1] amounted to 28 µM. For the same compound, the outcome in series [3] was Active. In the case of `O=Cc1ccc(COC(=O)c2cc(C(F)(F)F)cc(C(F)(F)F)c2)cc1`, the CC50 in series [1] is over 100 µM.
